Hits are enriched below; roughly 3.7% of the tested compounds scored in any of these assays.
hERG rescue: shields human hERG channel from block by proarrhythmic agents. Q12809. CHO-hERG, FluxOR thallium flux, dofetilide IC70 present. activation (rescue from dofetilide block), less the hit threshold, % at 10 µM. 310,000 tested, 0.51% active. AID 1511;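 active = activation above the mean of controls blocked by dofetilide plus 5 SD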;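 also: thallium influx through hERG after potassium depolarization seen as dye fluorescence rise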
KCNQ1 pot: human KCNQ1 channel potentiation or activation; P51787; CHO-K1 KCNQ1, thallium flux FluxOR fluorescence; hits give high values; B-score at 10 µM; 310,000 tested, 0.35% active; AID 2648;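 active = fluorescence ratio B-score, a plate-corrected score, at least three library SD, with initial intensity B-score within 5 SD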
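Assay system: CHO-K1 cells stably expressing KCNQ1. Medium: assay buffer for compound exposure, DMSO matched across wells. Timing: 37 °C overnight plating, 90-min dark dye load, 20-min compound pretreatment. Signal: kinetic FluxOR fluorescence, 10 s baseline plus 110 s post-stimulus.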
KCNK9 block: human KCNK9 channel inhibition. HEK293 KCNK9, FluxOR thallium flux fluorescence; hits give low values. B-score at 10 µM. 310,000 tested, 1.2% active;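 active = ratio B-score over 3 SD below the library mean, with starting fluorescence within 5 SD of its mean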;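 also: negative B-score means less thallium flux so channel inhibition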
KCNQ1 block: blocks the human KCNQ1 potassium channel; P51787; CHO-K1 KCNQ1, FluxOR thallium flux fluorescence; hits give high values; B-score at 10 µM; 310,000 tested, 1.3% active; AID 2642;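 active = compounds whose thallium flux B-score, printed positive for inhibition, exceeds three library SD while starting fluorescence stays within three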;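 also: channel opened by potassium depolarization with thallium stimulus after 20 min compound exposure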
KCNK3 inh: human KCNK3 channel inhibition, primary screen; B-score at 10 µM; CHO-KCNK3 thallium flux, FluxOR fluorescence; hits give low values; O14649; 340,000 tested, 0.84% active; AID 602410;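 active = B-score under library mean minus 4 SD, starting fluorescence ratio at most library mean plus 5 SD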;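 also: more negative B-score means stronger inhibition of thallium flux through KCNK3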
Kir21 block: Kir2.1 (mouse) channel inhibition. P35561. HEK293-Kir2.1, FluxOR thallium flux fluorescence; hits give low values. B-score at 10 µM. 310,000 tested, 0.85% active. AID 1672;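 active = fluorescence ratio B-score at or below minus 3 SD of library scores, with starting-brightness B-score within 2 SD, cut at about -4.2 in these data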;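 also: channel flux triggered by added potassium and thallium sulfate stimulus; B-score of peak minus minimum fluorescence over baseline after thallium stimulus; more negative B-score means stronger Kir2.1 block with less thallium influx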
Target sequence (P35561 whole entry, looked up): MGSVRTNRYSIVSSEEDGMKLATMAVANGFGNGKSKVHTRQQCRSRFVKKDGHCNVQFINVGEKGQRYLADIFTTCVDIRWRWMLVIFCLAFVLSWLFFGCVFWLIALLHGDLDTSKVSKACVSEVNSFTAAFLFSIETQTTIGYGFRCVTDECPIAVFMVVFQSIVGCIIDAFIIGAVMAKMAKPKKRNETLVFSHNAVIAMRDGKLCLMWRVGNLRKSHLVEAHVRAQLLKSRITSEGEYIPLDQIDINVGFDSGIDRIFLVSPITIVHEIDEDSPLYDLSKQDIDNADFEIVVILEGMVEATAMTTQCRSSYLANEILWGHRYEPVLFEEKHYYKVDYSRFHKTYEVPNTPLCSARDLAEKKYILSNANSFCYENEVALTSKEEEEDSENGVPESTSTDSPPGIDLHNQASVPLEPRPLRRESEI
KCNK9 inh conf: human KCNK9 inhibitor confirmation; inhibition, % at 10 µM; 4,900 tested, 43% active; HEK293 KCNK9 cells, FluxOR thallium flux fluorescence; shares compounds with KCNK9 block;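 active = thallium signal inhibited by more than 5 SD of the compound-free buffer control wells, on both duplicate plates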;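 also: 0% = assay buffer control wells without compound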
Kir2-1 spec: mouse Kir2.1 off-target activity of KCNK9 modulators. AID 492993. shares compounds with KCNK9 block. 4,900 tested, 4% active. Kir2.1 cells, FluxOR thallium flux fluorescence. inhibition, % at 10 µM;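 active = thallium signal drop more than 5 SD beyond the mean of the no-compound control wells, seen in both duplicate plates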;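 also: signal is fluorescence rise after thallium addition divided by baseline fluorescence; plate controls were assay buffer only for no effect and full block by chlorpromazine control for full effect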
KCNK9 uninduced: second check of KCNK9 modulator effects in non-induced HEK293 cells; shares compounds with KCNK9 block; FluxOR thallium flux; inhibition, % at 10 µM; 4,900 tested, 40% active; AID 492997;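 active = thallium signal drop beyond 5 SD of the untreated control mean, on both duplicate plates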;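 also: plate controls were buffer only IC0 wells for no effect and SID17386958 at its maximal inhibitory level for full effect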
KCNK3 confirm: human KCNK3 channel inhibition, confirmation assay; shares compounds with KCNK3 inh; CHO-KCNK3 thallium flux, FluxOR fluorescence; 0% buffer, 100% carvedilol maximal block; ratio percent of control, % at 10 µM; 2,400 tested, 99% active; AID 651638;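 active = ratio percent of control, averaged over triplicates, above buffer control mean plus 5 SD, cut at about 64% in these data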;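 also: ratio is the fluorescence rise from min to max over baseline after thallium stimulus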
KCNK3 uninduced: KCNK3 inhibitor counter-screen hit in non-induced cells | shares compounds with KCNK3 inh | non-induced KCNK3 parental cells, FluxOR thallium flux; hits give low values | thallium flux ratio (lower = more inhibition) at 10 µM | 2,400 tested, 40% active;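 active = thallium flux ratio, averaged over three wells, more than 5 SD below the buffer control mean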;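 also: host cells are CHO cells without KCNK3 induction; ratio is peak minus trough fluorescence over baseline then normalized to buffer controls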
The depositor's hits bear a star.

How did Clc1cc2nc[nH]c2cc1Cl do in these assays?
hERG rescue: -11; KCNQ1 pot: inactive; KCNK9 block: inactive; KCNQ1 block: inactive; KCNK3 inh: inactive; Kir21 block: -0.01

Results for O=C(c1cccs1)c1no[n+]([O-])c1C(=O)c1cccs1 ?
hERG rescue: -33; KCNQ1 pot: inactive; KCNK9 block: -11*; KCNQ1 block: 9*; KCNK3 inh: inactive; Kir21 block: -11; KCNK9 inh conf: 44%*; Kir2-1 spec: 36%*; KCNK9 uninduced: 52%*

What do the screens show for `BrC(/C=N/N1CCN(Cc2ccccc2)CC1)=C/c1ccccc1`?
hERG rescue: -11; KCNQ1 pot: inactive; KCNK9 block: inactive; KCNQ1 block: inactive; KCNK3 inh: inactive; Kir21 block: 2.1; KCNK9 inh conf: inactive; Kir2-1 spec: inactive; KCNK9 uninduced: inactive

What do the screens show for `COc1ccccc1C(=O)NC(=O)COC(=O)c1ccc(Cl)nc1`?
hERG rescue: -13; KCNQ1 pot: inactive; KCNK9 block: inactive; KCNQ1 block: inactive; KCNK3 inh: inactive; Kir21 block: -0.05

What do the screens show for `CC(OC(=O)c1cccc(-n2cnnn2)c1)C(=O)Nc1ccc(F)cc1` (stereo not drawn)?
hERG rescue: -8; KCNQ1 pot: inactive; KCNK9 block: inactive; KCNQ1 block: inactive; KCNK3 inh: inactive; Kir21 block: 0.56

How did CCOc1ccccc1C(=O)Nc1cccc(-c2nnc(-c3ccccc3)o2)c1 do in these assays?
hERG rescue: -14; KCNQ1 pot: inactive; KCNK9 block: -16*; KCNQ1 block: inactive; KCNK3 inh: -9.5*; Kir21 block: 0.81; KCNK9 inh conf: 45%*; Kir2-1 spec: inactive; KCNK9 uninduced: 28%*; KCNK3 confirm: 107*; KCNK3 uninduced: inactive

What do the screens show for `O=C(Cc1ccccc1)Nc1cc(C(=O)c2ccccc2)ccc1N1CCOCC1`?
hERG rescue: -11; KCNQ1 pot: inactive; KCNK9 block: inactive; KCNQ1 block: inactive; KCNK3 inh: inactive; Kir21 block: 0.17

How did CCOc1ccc2oc(C(=O)NCC(C)(C)CN(C)C)c(C)c2c1 do in these assays?
hERG rescue: -8; KCNQ1 pot: inactive; KCNK9 block: inactive; KCNQ1 block: inactive; KCNK3 inh: inactive; Kir21 block: 0.44

Results for O=C(Nc1ccccc1)c1cccc(N2C(=O)C3C4CC(C(Br)C4Br)C3C2=O)c1 (stereo not drawn) ?
hERG rescue: -5; KCNQ1 pot: inactive; KCNK9 block: inactive; KCNQ1 block: inactive; KCNK3 inh: inactive; Kir21 block: -2

How did CC(C)(C)n1nnnc1C(c1cccs1)N(Cc1ccccc1)Cc1cccnc1 (stereo not drawn) do in these assays?
hERG rescue: -11; KCNQ1 pot: inactive; KCNK9 block: -13*; KCNQ1 block: inactive; KCNK3 inh: inactive; Kir21 block: -0.17; KCNK9 inh conf: 66%*; Kir2-1 spec: inactive; KCNK9 uninduced: 54%*; KCNK3 confirm: 118*; KCNK3 uninduced: inactive

What do the screens show for `Cc1ccc(NS(=O)(=O)c2cc(C(=O)NCCSc3ccc(C)cc3)ccc2C)cc1`?
hERG rescue: -3; KCNQ1 pot: inactive; KCNK9 block: inactive; KCNQ1 block: inactive; KCNK3 inh: inactive; Kir21 block: -0.29; KCNK9 inh conf: inactive; Kir2-1 spec: inactive; KCNK9 uninduced: inactive

What do the screens show for `CN(C(=O)c1cccc(NC(=O)Cc2ccc(NC(=O)C3CCCN(C(=O)C4CCC4)C3)cc2)c1)C1CCC1` (stereo not drawn)?
KCNK3 inh: inactive

How did CCOC(=O)c1ccc(Cn2c(-c3ccccc3)nnc2-c2ccccc2)o1 do in these assays?
hERG rescue: -6; KCNQ1 pot: inactive; KCNK9 block: -13*; KCNQ1 block: inactive; KCNK3 inh: -9.3*; Kir21 block: 0.22; KCNK9 inh conf: 56%*; Kir2-1 spec: inactive; KCNK9 uninduced: 40%*; KCNK3 confirm: 115*; KCNK3 uninduced: 0.15*

What do the screens show for `CCC[C@@H](CN[C@@H](CNC)C(C)C)NCCCCc1ccccc1`?
hERG rescue: -6; KCNQ1 pot: inactive; KCNK9 block: inactive; KCNQ1 block: inactive; KCNK3 inh: inactive; Kir21 block: -2.2

What do the screens show for `Cc1ccc(-c2noc(CSc3nnc(CCc4ccccc4)n3-c3ccccc3)n2)cc1`?
hERG rescue: -10; KCNQ1 pot: inactive; KCNK9 block: -10*; KCNQ1 block: inactive; KCNK3 inh: inactive; Kir21 block: -2.3; KCNK9 inh conf: inactive; Kir2-1 spec: inactive; KCNK9 uninduced: 36%*

What do the screens show for `COC(=O)c1ccc(CSc2nc(-c3ccco3)cc(C(F)(F)F)n2)o1`?
hERG rescue: -9; KCNQ1 pot: inactive; KCNK9 block: -11*; KCNQ1 block: inactive; KCNK3 inh: inactive; Kir21 block: 0.76; KCNK9 inh conf: 38%*; Kir2-1 spec: inactive; KCNK9 uninduced: 45%*; KCNK3 confirm: 115*; KCNK3 uninduced: 0.15*

What do the screens show for `Cc1ccccc1C(=O)Oc1ccc(Cl)cc1C(=S)N1CCOCC1`?
hERG rescue: -12; KCNQ1 pot: inactive; KCNK9 block: -12*; KCNQ1 block: inactive; KCNK3 inh: -9.3*; Kir21 block: -1.7; KCNK9 inh conf: 56%*; Kir2-1 spec: inactive; KCNK9 uninduced: 32%*; KCNK3 confirm: 114*; KCNK3 uninduced: 0.16*

How did CCOC(=O)CC(NCc1ccc(OC)c(OCC)c1)c1ccc(C)cc1 (stereo not drawn) do in these assays?
hERG rescue: -8; KCNQ1 pot: inactive; KCNK9 block: inactive; KCNQ1 block: inactive; KCNK3 inh: inactive; Kir21 block: 0.01; KCNK9 inh conf: inactive; Kir2-1 spec: inactive; KCNK9 uninduced: inactive

What do the screens show for `CCCCn1c(SCC(N)=O)nc2c(sc3ccccc32)c1=O`?
hERG rescue: -6; KCNQ1 pot: inactive; KCNK9 block: inactive; KCNQ1 block: inactive; KCNK3 inh: inactive; Kir21 block: 2.1

What do the screens show for `CCOC(=O)c1cc(C#N)c(SCc2cccc3ccccc23)nc1C`?
hERG rescue: -7; KCNQ1 pot: inactive; KCNK9 block: inactive; KCNQ1 block: inactive; KCNK3 inh: inactive; Kir21 block: 0.57
